Active and inactive are the calls of the source. The calls are words filed in the database; no cut-off is given here.
Legend:
[1] = system: Plasmodium falciparum; test: Antimalarial activity against chloroquine-sensitive Plasmodium falciparum 3D7 infected in human RBC after 72 hrs by DAPI staining based confocal microscopic method; assay type: functional; conditions: 3D7, 72 h
Procedure, shortened: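 Triplicate runs, n = 3. Percent inhibition plotted against log dose, and IC50 fitted by nonlinear regression with variable slope. An initial single-point screen was run at 20 μM final concentration.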

[2] = Selectivity index, ratio of IC50 for HEK293 cells to IC50 for chloroquine-sensitive Plasmodium falciparum 3D7 infected in human RBC; assay type: toxicity; conditions: HEK293 cells versus Plasmodium falciparum 3D7 in human RBC, read-out: Ratio IC50
Procedure, shortened: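 Selectivity index computed as the HEK293 IC50 divided by the P. falciparum 3D7 IC50, compared against puromycin as a nonselective standard.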

[3] = system: Krebs2; test: Inhibition of cap/HCV-mediated translation in mouse Krebs2 cell free extract expressing FF/HCV/IRES-Ren mRNA reporter transcript assessed as reduction in luciferase production at 20 uM after 60 mins; assay type: functional
Procedure, shortened: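 Krebs-2 in vitro translation extracts programmed with bicistronic firefly-HCV IRES-Renilla luciferase mRNA. Compounds at 10 mM DMSO stock, diluted to 200 μM in water before addition. Reactions incubated 60 min at 30 °C, then both luciferase activities read. Firefly signal reports cap-dependent translation; Renilla signal reports HCV IRES translation.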

[4] = system: HEK293; test: Growth inhibition of HEK293 cells after 72 hrs by PrestoBlue staining based fluorescence assay; assay type: cell-based; conditions: Homo sapiens, HEK293, 72 h
Procedure, shortened: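 HEK293 cytotoxicity IC50s: percent inhibition plotted against log dose and fitted by nonlinear regression (variable slope). Experiments run in triplicate (n = 3).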

[5] = system: Plasmodium falciparum; test: Antimalarial activity against chloroquine-resistant Plasmodium falciparum Dd2 infected in human RBC after 72 hrs by DAPI staining based confocal microscopic method; assay type: functional; conditions: Dd2, 72 h
Procedure, shortened: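 Triplicate runs, n = 3. Percent inhibition plotted against log dose, and IC50 fitted by nonlinear regression with variable slope. […] An initial single-point screen was run at 20 μM final concentration.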

[6] = system: Plasmodium falciparum; test: Growth inhibition of chloroquine-sensitive Plasmodium falciparum 3D7 infected in human RBC at 20 uM after 72 hrs by DAPI staining based confocal microscopic method relative to control; assay type: functional; conditions: 3D7, 72 h, read-out: GI
[7] = system: MDA-MB-231; test: Growth inhibition of human MDA-MB-231 cells after 72 hrs by alamar blue assay; assay type: functional, cell-based; conditions: MDA-MB-231, 72 h
Procedure, shortened: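 MDA-MB-231 cells grown in DMEM with 10% FBS, 2 mM L-glutamine, penicillin and streptomycin at 37 °C, 5% CO2. Seeded at 10 000 cells/well, preincubated 24 h, then exposed to 100−0.1 μg/mL for 72 h; vehicle 0.1% or 1.0% DMSO. Alamar Blue read by absorbance at 570 nm (600 nm reference). Six replicates, expressed as % of vehicle control.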

[8] = system: Plasmodium falciparum; test: Growth inhibition of chloroquine-sensitive Plasmodium falciparum 3D7 infected in human RBC at 40 uM after 72 hrs by DAPI staining based confocal microscopic method relative to control; assay type: functional; conditions: 3D7, 72 h, read-out: GI
[9] = system: Plasmodium falciparum; test: Growth inhibition of chloroquine-resistant Plasmodium falciparum Dd2 infected in human RBC at 40 uM after 72 hrs by DAPI staining based confocal microscopic method relative to control; assay type: functional; conditions: Dd2, 72 h, read-out: GI
Procedure, shortened: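 Percentage growth inhibition was read at 40 μM, a single concentration. The value is the mean of at least two independent measurements.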

[10] = Growth inhibition of HEK293 cells at 40 uM after 72 hrs by PrestoBlue staining based fluorescence assay relative to control; assay type: cell-based; conditions: human, read-out: GI
[11] = Growth inhibition of HEK293 cells at 20 uM after 72 hrs by PrestoBlue staining based fluorescence assay relative to control; assay type: cell-based; conditions: human, read-out: GI
[12] = Selectivity index, ratio of growth inhibitory effect against HEK293 cells at 20 uM to IC50 for chloroquine-sensitive Plasmodium falciparum 3D7 infected in human RBC; assay type: toxicity, cell-based; conditions: HEK293 cells versus Plasmodium falciparum 3D7 in human RBC, read-out: Selectivity Index

SMILES	IC50 [1] [nM]	inhibition [3]	IC50 [7] [nM]	inhibition of growth at 40 µM [8] [%]	other results
CC(=O)O[C@@H]1C=C[C@H](O)[C@@H](O)/C1=C/OC(=O)c1ccccc1	200	inactive	30	–	selectivity ratio [2]: 14; IC50 [4]: 2700 nM; IC50 [5]: 480 nM; inhibition of growth at 20 µM [6]: ≥ 90%
CC(=O)O[C@H](OC(=O)c1ccccc1)[C@@]12C=C[C@@H](c3ccc(C=O)cc31)[C@H](O)[C@H]2OC(C)=O	–	–	–	98	–
CC(=O)OC(OC(=O)c1ccccc1)C1=CC=C[C@H](O)[C@H]1OC(C)=O (stereo partly drawn)	1200	–	290	–	selectivity ratio [2]: 3; IC50 [4]: 3600 nM; IC50 [5]: 2200 nM; inhibition of growth at 20 µM [6]: ≥ 90%
O=C(OCc1cc(O)ccc1O)c1ccccc1	–	–	90	67	–
COc1ccc2nc3cc(Cl)ccc3c(Nc3cc(CN4CCCC4)c(O)c(CN4CCCC4)c3)c2n1 [PYRONARIDINE]	–	–	–	–	selectivity ratio [2]: 494; IC50 [4]: 1800 nM
CC(=O)O[C@H]1C=C[C@H](Cl)[C@](O)(COC(=O)c2ccccc2)[C@@H]1O	–	inactive	450	95	–
O=Cc1cccc(O)c1 [3-HYDROXYBENZALDEHYDE]	–	inactive	8200	25	–
O=C1C=C/C(=C/[C@@H](O)COC(=O)c2ccccc2)O1	–	–	240	92	–
CC(=O)OC[C@]1(O)[C@H](OC(=O)c2ccccc2)C=C[C@@H](OC(C)=O)[C@@H]1O	–	inactive	–	–	–
COc1ccc(C[C@H](N)C(=O)N[C@H]2[C@@H](O)[C@H](n3cnc4c(N(C)C)ncnc43)O[C@@H]2CO)cc1 [PUROMYCIN]	23	–	–	–	selectivity ratio [2]: 15.9
CC(=O)O[C@H](/C=C1/C=CC(=O)O1)COC(=O)c1ccccc1	6670	inactive	–	–	inhibition of growth at 40 µM [9]: 100%; inhibition at 72 h, 40 µM [10]: 100%; inhibition of growth at 20 µM [6]: ≥ 90%
C[C@H]1[C@H](OC(=O)CCC(=O)O)O[C@@H]2O[C@@]3(C)CC[C@H]4[C@H](C)CC[C@@H]1[C@@]24OO3 [ARTESUNATE]	0.48	–	–	–	inhibition at 72 h, 20 µM [11]: 75%; selectivity ratio at 20 µM [12]: > 22
CC(=O)O[C@H]1C=C[C@H](O)[C@@](O)(COC(=O)c2ccccc2)[C@@H]1OC(C)=O	–	inactive	2700	54	–
CC(=O)O[C@H]1C=C[C@H](Cl)[C@@](O)(COC(=O)c2ccccc2)[C@@H]1O	–	inactive	120	72	–
CCc1nc(N)nc(N)c1-c1ccc(Cl)cc1 [PYRIMETHAMINE]	–	–	–	–	IC50 [4]: 4200 nM
C[C@H]1[C@@H](O)O[C@@H]2O[C@@]3(C)CC[C@H]4[C@H](C)CC[C@@H]1[C@@]24OO3 [ARTENIMOL]	0.11	–	–	–	inhibition at 72 h, 20 µM [11]: 50%; IC50 [5]: 0.15 nM; selectivity ratio at 20 µM [12]: > 22
CC(=O)O[C@@H]1C=C[C@@H](OC(=O)c2ccccc2)[C@@](O)(COC(=O)c2ccccc2)[C@H]1OC(C)=O	–	inactive	2100	99	–
CC(=O)O[C@@H]1C=C[C@H](O)[C@@H](OC(C)=O)/C1=C/OC(=O)c1ccccc1	620	inactive	290	–	selectivity ratio [2]: 4; IC50 [4]: 2400 nM; IC50 [5]: 3400 nM; inhibition of growth at 20 µM [6]: ≥ 90%

From ChEMBL document CHEMBL4004787, “Polyoxygenated Cyclohexenes and Other Constituents of Cleistochlamys kirkii Leaves” (J Nat Prod, 2017)
